Measurements gathered from unrelated publications.
Compare with care: the assays were run in different laboratories.
Target: Tyrosine-protein kinase Blk (BLK, Homo sapiens, UniProt P51451)

O=C(Nc1cnn(-c2csc(C(=O)NC3COC3)c2)c1)Nc1c(F)cccc1Cl
remaining activity (enzyme activity; inhibitor; 5 µM): 96.1%

N#CCCc1ccc2c(c1)-c1[nH]c3ccc([N+](=O)[O-])cc3c1CC(=O)N2
remaining signal (cell-free assay; 0.5 µM): 78.8%

CC(C)(O)[C@H]1CC[C@H](Nc2ccc3ncc(-c4cccc(C(F)(F)F)c4)n3n2)CC1
remaining activity (enzyme activity; inhibitor; 1 µM): 37.5%

O=C(Nc1cccnn1)N1CC(C/C=C/c2cncc(Oc3ccc(C(F)(F)F)cn3)n2)C1
remaining binding (cell-free assay; competition with immobilised ligand; 1 µM): 65%

COc1cc(Cl)c(C(=O)N[C@@H](CN[C@H]2CC[C@@H](N)CC2)Cc2ccc(C#N)cc2)cc1-c1ccc(CN[C@H](C)c2ccc(C)cc2)o1
remaining activity (enzyme activity; inhibitor; 1 µM): 80%

O=c1cc(-c2cccc3c2Sc2ccccc2S3)oc(N2CCOCC2)c1
remaining activity (enzyme activity; inhibitor; 0.5 µM): 96.2%

Cc1ccc(NC(=O)c2ccc(C)c(C(F)(F)F)c2)cc1C#Cc1nn(C2CCC(O)CC2)c2ncnc(N)c12 (centres unmarked)
remaining signal (cell-free assay; 10 µM): 0%

CCC(=O)N[C@@H]1CC[C@H](C(=O)N(C)c2ccc(-c3nc4ccccc4o3)cc2)C1
remaining binding (cell-free assay; competition with immobilised ligand; 1 µM): 100%

Cc1cnc(NC2CCOCC2)nc1-n1cnc(C(=O)NC(CN)c2cc(F)cc(Cl)c2)c1 (centres unmarked)
remaining activity (enzyme activity; inhibitor; radiometric; 1 µM): 112%

CC/C(=N\NC(=O)NCc1cccc(O)c1)c1ccc(O)c(C)c1O
inhibition (enzyme activity; inhibitor; 0.1 µM): 6%

Cc1ccc(C(=O)Nc2ccc(CN3CCN(C)CC3)c(C(F)(F)F)c2)cc1C#Cc1cnc2cccnn12
remaining activity (enzyme activity; 23.5 nM): 1.2%

CCOCCn1cc(C(=O)Nc2ccc(-n3nc(-c4cccnc4)cc3C(F)(F)F)cn2)ccc1=O
remaining binding (cell-free assay; competition with immobilised ligand; 1 µM): 89%

COc1cc2ncnc(Nc3ccc(Oc4ccccc4)cc3C)c2cc1OC
inhibition (enzyme activity; inhibitor; 1 µM): 85%

N#Cc1ccc(Nc2ccc3[nH]c(=O)[nH]c3c2)c(Cl)c1
remaining binding (cell-free assay; competition with immobilised ligand; 1 µM): 97%

COc1cc2ncnc(Nc3ccc(F)c(Cl)c3)c2cc1OCCCN1CCOCC1
remaining signal (cell-free assay; 0.5 µM): 87.7%

CN(C(=O)c1ccccc1)c1cc(N(C)c2ccc3c(c2)CCc2ccc(C(=O)NCCN4CCOCC4)cc2C3=O)ccc1F
remaining binding (cell-free assay; competition with immobilised ligand; 1 µM): 100%

CC(C)(C)c1nc(-c2cccc(NS(=O)(=O)c3c(F)cccc3F)c2F)c(-c2ccnc(N)n2)s1
remaining activity (enzyme activity; inhibitor; radiometric; 1 µM): 29%
